In ChEMBL document CHEMBL1124839, “5-Hydroxytryptamine (5-HT3) receptor antagonists. 3. Ortho-substituted phenylureas” (J Med Chem, 1990):

Biological target: Serotonin 3 (5-HT3) receptor (Rattus norvegicus) (UniProt P35563+Q9JJ16)
Assay: In vivo 5-hydroxytryptamine 3 receptor (5-HT 3 receptor) antagonistic activity expressed as ability to inhibit Bezold-Jarich reflex evoked by 5-HT in rats
Format: functional, organism-based
Procedure, shortened: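 Male rats (260-290 g) anesthetized with urethane (1.25 g/kg ip), with blood pressure and heart rate recorded. A submaximal 5-HT dose (6 µg/kg iv) was given repeatedly, and the heart-rate change was quantified. Compound was given iv before 5-HT. ID50 is the dose reducing the 5-HT-evoked response to 50% of the control response.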

ID50 [µg/kg] | SMILES
2.6 | C=CCOc1ccccc1NC(=O)NC1CC2CCC(C1)N2C (configuration not stated)
9.8 | CCCOc1ccccc1NC(=O)NC1CC2CCC(C1)N2C (configuration not stated)
8.3 | CCCCOc1ccccc1NC(=O)NC1CC2CCC(C1)N2C (configuration not stated)
> 100 | COc1ccccc1NC(=O)NC1CC2CCCC(C1)N2C (stereo in doubt; 11c)
2.5 | COc1ccccc1NC(=O)NC1CC2CCC(C1)N2C (configuration not stated)
> 10 | CN1C2CCC1CC(NC(=O)Nc1ccccc1OC(C)(C)C)C2 (configuration not stated)
3.1 | CCOc1ccccc1NC(=O)NC1CC2CCC(C1)N2C (configuration not stated)
13.4 | COCc1ccccc1NC(=O)NC1CC2CCC(C1)N2C (configuration not stated)
12.7 | CSc1ccccc1NC(=O)NC1CC2CCC(C1)N2C (configuration not stated)
2.7 | CCC(C)Oc1ccccc1NC(=O)NC1CC2CCC(C1)N2C (configuration not stated)
4.2 | CC(C)Oc1ccccc1NC(=O)NC1CC2CCC(C1)N2C (configuration not stated)
7.5 | COc1ccccc1NC(=O)NC1CC2CCCC(C1)N2C (stereo in doubt; 6c)

More lines, now with the values behind:

SMILES | ID50 [µg/kg]
COc1ccc(NC(=O)NC2CC3CCC(C2)N3C)c(OC)c1 (configuration not stated) | > 10
COc1ccc([N+](=O)[O-])cc1NC(=O)NC1CC2CCC(C1)N2C (configuration not stated) | > 10
CCOC(=O)c1ccccc1NC(=O)NC1CC2CCC(C1)N2C (configuration not stated) | 5.2
COc1ccc(OC)c(NC(=O)NC2CC3CCC(C2)N3C)c1 (configuration not stated) | > 10
COc1cc(F)ccc1NC(=O)NC1CC2CCC(C1)N2C (configuration not stated) | > 10
COc1ccc(F)cc1NC(=O)NC1CC2CCC(C1)N2C (configuration not stated) | 7
COc1ccc(O)cc1NC(=O)NC1CC2CCC(C1)N2C (configuration not stated) | > 10
COc1ccc(C)cc1NC(=O)NC1CC2CCC(C1)N2C (configuration not stated) | > 10
COC(=O)c1ccccc1NC(=O)NC1CC2CCC(C1)N2C (configuration not stated) | 2.1
CN1C2CCC1CC(NC(=O)Nc1ccccc1O)C2 (configuration not stated) | 11.6
COc1ccccc1NC(=O)OC1CC2CCC(C1)N2C (configuration not stated) | 2.4
CN(C)C(=O)c1ccccc1NC(=O)NC1CC2CCC(C1)N2C (configuration not stated) | > 10
CN1C2CCC1CC(NC(=O)Nc1ccccc1Oc1ccccc1)C2 (configuration not stated) | 5.4
CN1C2CCC1CC(NC(=O)Nc1ccccc1S(=O)(=O)N(C)C)C2 (configuration not stated) | 2.2
CN1C2CCC1CC(NC(=O)Nc1ccccc1OCc1ccccc1)C2 (configuration not stated) | 5.2
